The source made the active and inactive calls.
Columns and labels:
Format in all cases: functional, organism-based
[1] = test system: Rattus norvegicus; experiment: Antiarthritic activity in Wistar rat type-2 collagen-induced arthritis model assessed as reduction in arthritis index score at 1 mg/kg, ig via gavage administered 10 consecutive days starting from day 20 post type-2 collagen injection
In short: (§1)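 CIA in male 7-week-old Wistar rats: chicken CII (2 mg/mL in 0.1 M acetic acid) emulsified 1:1 in BCG-containing adjuvant, two intradermal 0.3 mL injections 7 d apart; controls received 0.05 M acetic acid. Gavage from day 20 for 10 d. Scoring, plethysmometry (mean of both hind paws) and von Frey threshold at baseline, pre-dosing and alternate days; n = 10.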

[2] = test system: Rattus norvegicus; experiment: Antiarthritic activity in Wistar rat type-2 collagen-induced arthritis model assessed as reduction in hind paw volume at 1 mg/kg, ig via gavage administered 10 consecutive days starting from day 20 post type-2 collagen injection by plethysmometer; in short: as §1
[3] = test system: Rattus norvegicus; experiment: Antiarthritic activity in Wistar rat type-2 collagen-induced arthritis model assessed as reduction in bone erosion at 1 mg/kg, ig via gavage administered 10 consecutive days starting from day 20 post type-2 collagen injection by X-ray method
[4] = test system: Rattus norvegicus; experiment: Antiarthritic activity in Wistar rat type-2 collagen-induced arthritis model assessed as reduction in cartilage space narrowing at 1 mg/kg, ig via gavage administered 10 consecutive days starting from day 20 post type-2 collagen injection by X-ray method
[5] = test system: Rattus norvegicus; experiment: Antiarthritic activity in Wistar rat type-2 collagen-induced arthritis model assessed as reduction in serum anti-type-2 collagen IgG level at 1 mg/kg, ig via gavage administered 10 consecutive days starting from day 20 post type-2 collagen injection by ELISA method
In short: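 Serum from Wistar CIA rats collected after completing 10 d gavage dosing (from day 20 post first CII injection) and assayed for anti-CII IgG using a rat anti-CII antibody ELISA kit. One-way ANOVA with Student–Newman–Keuls test; n = 10/group.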

[6] = test system: Rattus norvegicus; experiment: Antiarthritic activity in Wistar rat type-2 collagen-induced arthritis model assessed as reduction in mechanical allodynia at 1 mg/kg, ig via gavage administered 10 consecutive days starting from day 20 post type-2 collagen injection; in short: as §1
[7] = test system: Rattus norvegicus; experiment: Antiarthritic activity in Wistar rat type-2 collagen-induced arthritis model assessed as reduction in serum IL-1beta level at 1 mg/kg, ig via gavage administered 10 consecutive days starting from day 20 post type-2 collagen injection by ELISA method
In short: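 After 10 d gavage in Wistar CIA rats, trunk blood taken at sacrifice; serum stored at −70 °C. IL-1β and TNF-α measured by commercial ELISA kits per manufacturer. One-way ANOVA with Student–Newman–Keuls test; n = 10/group.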

[8] = test system: Rattus norvegicus; experiment: Antiarthritic activity in Wistar rat type-2 collagen-induced arthritis model assessed as reduction in bone degradation at 1 mg/kg, ig via gavage administered 10 consecutive days starting from day 20 post type-2 collagen injection by X-ray method
[9] = test system: Rattus norvegicus; experiment: Antiarthritic activity in Lewis rat Freund's adjuvant-induced arthritis model assessed as reduction in arthritis index score at 2.5 mg/kg, ig administered through gavage pretreated for 1 hr followed by adjuvant challenge subsequent treatment for 9 days measured alternate days up to 24 days post dose
In short: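 AIA induced in female 8-week-old Lewis rats by one intradermal 0.1 mL CFA injection (10 mg heat-killed M. tuberculosis per mL paraffin oil) into right hind paw; controls received paraffin oil–water emulsion. Daily intragastric dosing from 1 h before induction through 9 d. Arthritis index scored; Kruskal–Wallis with Dunn's test; n = 10/group.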

[10] = test system: Rattus norvegicus; experiment: Antiarthritic activity in Lewis rat Freund's adjuvant-induced arthritis model assessed as reduction in mechanical withdrawal threshold at 2.5 mg/kg, ig administered through gavage pretreated for 1 hr followed by adjuvant challenge subsequent treatment for 9 days measured alternate days up to 24 days post dose
In short: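 Mechanical withdrawal threshold in Lewis AIA rats (right-paw CFA, gavage dosing 1 h pre-induction and daily 9 d), tested 1 h after dosing: 30 min habituation in individual cubicles, von Frey filament applied upward to mid-paw until withdrawal, 55 g cut-off, repeated twice at 10 min intervals; ipsilateral and contralateral paws recorded separately; n = 10.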

[11] = test system: Rattus norvegicus; experiment: Antiarthritic activity in Lewis rat Freund's adjuvant-induced arthritis model assessed as reduction in hind paw volume at 2.5 mg/kg, ig administered through gavage pretreated for 1 hr followed by adjuvant challenge subsequent treatment for 9 days measured alternate days up to 24 days post dose by plethysmometer
In short: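 Lewis rat AIA (female, 8 weeks; 0.1 mL CFA intradermally into right hind paw), dosed by gavage 1 h pre-induction then daily for 9 d. Plethysmometer volumes of injected (ipsilateral) and uninjected (contralateral) hind paws recorded separately. Two-way ANOVA with Dunnett's T3 test; n = 10/group.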

Measured: Activity

CN(Cc1cnc2nc(N)nc(N)c2n1)c1ccc(C(=O)N[C@@H](CCC(=O)O)C(=O)O)cc1
not listed: [9] | [10] | [11]
active: all other assays above

COc1ccc2c(c1)c(CC(=O)O)c(C)n2C(=O)c1ccc(Cl)cc1
active: [9] | [10] | [11]

Source: ChEMBL document CHEMBL4041468, “Effects of Koumine on Adjuvant- and Collagen-Induced Arthritis in Rats” (J Nat Prod, 2016)
